Assay results: ChEMBL document CHEMBL1800056, “Discovery of 2-(6-{[(6-fluoroquinolin-2-yl)methyl]amino}bicyclo[3.1.0]hex-3-yl)-N-hydroxypyrimidine-5-carboxamide (CHR-3996), a class I selective orally active histone deacetylase inhibitor” (J Med Chem, 2010)
Activity calls are given as the source filed them. The rule behind the calls is not given here.

How the values were obtained:
Histone deacetylase = experiment: Inhibition of HDAC in human HeLa cells nuclear extract using fluor de Lys as substrate preincubated for 5 mins by fluorometric analysis; format: cell-based
[1] = Ratio of GI50 for human HCT116 cells to IC50 for HDAC in human HeLa cell nuclear extracts
In short: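 Cell/enzyme ratio = HCT116 GI50 divided by HDAC IC50. Enzyme: HeLa nuclear extract (10 μg protein), 5 min preincubation, then Fluor de Lys substrate 62.5 μM, 15 min at room temperature. Stopped with developer containing trichostatin A; fluorescence ex 355/em 455 nm; eight concentrations in duplicate. Cells: HCT116, 72 h exposure (0.6-10000 nM), WST-1 read at 450 nm, n = 6.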

[2] = AUC (0 to t) in plasma of CD1 mouse at 3 mg/kg, po; format: ADME, organism-based; set-up: dose 3 mg/kg, route oral
In short: (§1)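 Oral cassette PK in CD1 mice: four compounds per cassette, each at 3 mg/kg po. AUC0-t (ng h/mL) measured in plasma and spleen; spleen/plasma AUC ratio reported.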

[3] = AUC (0 to t) in spleen of CD1 mouse at 3 mg/kg, po; format: ADME, organism-based; set-up: dose 3 mg/kg, route oral; in short: as §1
[4] = Clearance in mouse liver microsomes assessed as compound remaining after 30 mins; format: ADME, Microsome; details: read-out: Activity
[5] = Clearance in human liver microsomes assessed as compound remaining after 30 mins; format: ADME, Microsome; details: read-out: Activity
Cytochrome P450 2C19 [6] = target: T1, Cytochrome P450 2C19 (Homo sapiens, UniProt P33261); experiment: Inhibition of CYP2C19; format: ADME
Cytochrome P450 2D6 [7] = target: T2, Cytochrome P450 2D6 (Homo sapiens, UniProt P10635); experiment: Inhibition of CYP2D6; format: ADME
Cytochrome P450 3A4 [8] = target: T3, Cytochrome P450 3A4 (Homo sapiens, UniProt P08684); experiment: Inhibition of CYP3A4; format: ADME
Cytochrome P450 2C19 [9] = target: T1, Cytochrome P450 2C19; experiment: Inhibition of CYP 2C19 at < 10 uM; format: ADME
Cytochrome P450 2D6 [10] = target: T2, Cytochrome P450 2D6; experiment: Inhibition of CYP2D6 at < 10 uM; format: ADME
Cytochrome P450 3A4 [11] = target: T3, Cytochrome P450 3A4; experiment: Inhibition of CYP3A4 at < 10 uM; format: ADME
[12] = Clearance in dog at 1 mg/kg, iv; format: ADME, organism-based, Canis lupus familiaris; set-up: dose 1 mg/kg, route intravenous; details: in vivo
In short: (§2)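 Dog single dose: iv 1 mg/kg in 5% DMSO-HPβC (11.25% w/v); po 10 mg/kg in 5% DMSO-saline. AUC0-t in ng h/mL, clearance in (mL/min)/kg, t1/2 in h, F in %.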

[13] = AUC (0 to t) in dog at 10 mg/kg, po; format: ADME, organism-based, Canis lupus familiaris; set-up: dose 10 mg/kg, route oral; details: plasma; in short: as §2
[14] = Oral bioavailability in dog at 10 mg/kg; format: ADME, organism-based, Canis lupus familiaris; details: in vivo; in short: as §2
Histone deacetylase 1 = Histone deacetylase 1 (Homo sapiens, UniProt Q13547); experiment: Inhibition of human recombinant HDAC1 using fluor de Lys as substrate by fluorometric analysis
Histone deacetylase 2 = Histone deacetylase 2 (Homo sapiens, UniProt Q92769); experiment: Inhibition of human recombinant HDAC2 using fluor de Lys as substrate by fluorometric analysis
Histone deacetylase 3 = Histone deacetylase 3 (Homo sapiens, UniProt O15379); experiment: Inhibition of human recombinant HDAC3 using fluor de Lys as substrate by fluorometric analysis
Histone deacetylase 5 = Histone deacetylase 5 (Homo sapiens, UniProt Q9UQL6); experiment: Inhibition of human recombinant HDAC5 using fluor de Lys as substrate by fluorometric analysis
[15] = target: Protein deacetylase HDAC6 (Homo sapiens, UniProt Q9UBN7); experiment: Inhibition of human recombinant HDAC6 using fluor de Lys as substrate by fluorometric analysis
HCT-116 [16] = experiment: Induction of apoptosis in human HCT116 cells assessed as PARP cleavage after 30 hrs by Western blot analysis; format: functional, cell-based
In short: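 HCT116 cells seeded at 2 × 10⁴ cells/mL and treated 24 h later for 30 h. RIPA lysates run at 10 μg/lane on 4-12% gels. Blotted with antibodies to PARP and cleaved PARP (1:1000); GAPDH as loading control; ECL detection.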

LoVo = experiment: Antiproliferative activity against human LoVo cells after 72 hrs by WST-1 assay; format: functional; details: Homo sapiens, LoVo, 72 h
In short: (§3)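 Cells seeded at (1-5) × 10³/well in serum-containing medium for 24 h at 37 °C, 5% CO₂. Inhibitor added at 0.6-10000 nM for 72 h, with WST-1 pulse over the final 4 h. Formazan read at 450 nm (reference 650 nm). Expressed as % inhibition of vehicle response; GI50 is the concentration inhibiting 50% of vehicle response; n = 6 replicates.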

A2780 = experiment: Antiproliferative activity against human A2780 cells after 72 hrs by WST-1 assay; format: functional; details: Homo sapiens, A2780, 72 h; in short: as §3
DU-145 = experiment: Antiproliferative activity against human DU145 cells after 72 hrs by WST-1 assay; format: functional; details: DU-145, 72 h
In short: (§4)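 Cells seeded at (1-5) × 10³/well in serum-containing medium for 24 h at 37 °C, 5% CO₂. Inhibitor added at 0.6-10000 nM for 72 h, with WST-1 pulse over the final 4 h. Formazan read at 450 nm (reference 650 nm).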

PC-3 = experiment: Antiproliferative activity against human PC3 cells after 72 hrs by WST-1 assay; format: functional; details: PC-3, 72 h; in short: as §3
HepG2 = experiment: Antiproliferative activity against human HepG2 cells after 72 hrs by WST-1 assay; format: functional; details: Homo sapiens, HepG2, 72 h; in short: as §3
MG-63 = experiment: Antiproliferative activity against human MG63 cells after 72 hrs by WST-1 assay; format: functional; details: Homo sapiens, MG-63, 72 h; in short: as §3
MIA PaCa-2 = experiment: Antiproliferative activity against human MIAPaCa2 cells after 72 hrs by WST-1 assay; format: functional; details: Homo sapiens, MIA PaCa-2, 72 h; in short: as §3
A549 = experiment: Antiproliferative activity against human A549 cells after 72 hrs by WST-1 assay; format: functional; details: Homo sapiens, A549, 72 h; in short: as §3
COR-L23 = experiment: Antiproliferative activity against doxorubicin-resistant human COR-L23 cells after 72 hrs by WST-1 assay; format: functional; details: Homo sapiens, COR-L23, 72 h; in short: as §3
MOLT-4 = experiment: Antiproliferative activity against human MOLT4 cells after 72 hrs by WST-1 assay; format: functional; details: Homo sapiens, MOLT-4, 72 h; in short: as §3
HuT78 = experiment: Antiproliferative activity against human HUT78 cells after 72 hrs by WST-1 assay; format: functional; details: HuT78, 72 h; in short: as §4
U-937 = experiment: Antiproliferative activity against human U937 cells after 72 hrs by WST-1 assay; format: functional; details: Homo sapiens, U-937, 72 h; in short: as §3
HCT-116 [17] = experiment: Cell cycle arrest in human HCT116 cells assessed as accumulation at G1 phase at 300 nM after 15 hrs by propidium iodide staining based flow cytometric analysis; format: functional
HCT-116 [18] = experiment: Cell cycle arrest in human HCT116 cells assessed as accumulation at S phase at 300 nM after 15 hrs by propidium iodide staining based flow cytometric analysis; format: functional
HCT-116 [19] = experiment: Cell cycle arrest in human HCT116 cells assessed as accumulation at G2/M phase at 300 nM after 15 hrs by propidium iodide staining based flow cytometric analysis; format: functional
Spleen = experiment: Ratio of AUC (0 to t) in spleen to plasma of CD1 mouse at 3 mg/kg, po; details: in vivo

T3 sequence (P08684 whole entry): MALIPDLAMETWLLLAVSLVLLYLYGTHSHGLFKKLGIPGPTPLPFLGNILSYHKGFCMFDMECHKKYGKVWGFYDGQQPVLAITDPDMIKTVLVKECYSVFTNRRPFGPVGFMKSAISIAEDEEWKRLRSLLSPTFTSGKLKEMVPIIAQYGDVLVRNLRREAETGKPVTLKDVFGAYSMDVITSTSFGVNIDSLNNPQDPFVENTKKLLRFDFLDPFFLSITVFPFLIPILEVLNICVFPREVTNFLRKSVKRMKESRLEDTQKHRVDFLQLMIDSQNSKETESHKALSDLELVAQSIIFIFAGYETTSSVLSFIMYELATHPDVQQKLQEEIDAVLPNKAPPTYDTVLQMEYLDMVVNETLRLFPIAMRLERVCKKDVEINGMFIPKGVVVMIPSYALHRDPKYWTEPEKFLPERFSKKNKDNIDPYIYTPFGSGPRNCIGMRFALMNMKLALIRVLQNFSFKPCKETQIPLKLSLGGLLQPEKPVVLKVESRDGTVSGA
T1 sequence (P33261 whole entry): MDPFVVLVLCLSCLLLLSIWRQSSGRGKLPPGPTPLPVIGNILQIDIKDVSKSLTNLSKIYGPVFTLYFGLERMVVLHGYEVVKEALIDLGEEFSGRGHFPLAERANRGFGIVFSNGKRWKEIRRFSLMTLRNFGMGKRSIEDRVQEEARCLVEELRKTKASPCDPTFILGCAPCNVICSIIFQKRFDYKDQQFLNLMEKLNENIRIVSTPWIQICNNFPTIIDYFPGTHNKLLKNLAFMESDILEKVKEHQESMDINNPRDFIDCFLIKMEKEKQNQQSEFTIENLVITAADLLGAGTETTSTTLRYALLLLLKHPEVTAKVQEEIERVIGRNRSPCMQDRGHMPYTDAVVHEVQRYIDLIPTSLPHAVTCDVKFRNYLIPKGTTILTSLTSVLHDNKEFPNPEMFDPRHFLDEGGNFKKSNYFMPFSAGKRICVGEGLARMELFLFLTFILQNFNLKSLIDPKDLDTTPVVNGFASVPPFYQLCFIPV
T2 sequence (P10635 whole entry): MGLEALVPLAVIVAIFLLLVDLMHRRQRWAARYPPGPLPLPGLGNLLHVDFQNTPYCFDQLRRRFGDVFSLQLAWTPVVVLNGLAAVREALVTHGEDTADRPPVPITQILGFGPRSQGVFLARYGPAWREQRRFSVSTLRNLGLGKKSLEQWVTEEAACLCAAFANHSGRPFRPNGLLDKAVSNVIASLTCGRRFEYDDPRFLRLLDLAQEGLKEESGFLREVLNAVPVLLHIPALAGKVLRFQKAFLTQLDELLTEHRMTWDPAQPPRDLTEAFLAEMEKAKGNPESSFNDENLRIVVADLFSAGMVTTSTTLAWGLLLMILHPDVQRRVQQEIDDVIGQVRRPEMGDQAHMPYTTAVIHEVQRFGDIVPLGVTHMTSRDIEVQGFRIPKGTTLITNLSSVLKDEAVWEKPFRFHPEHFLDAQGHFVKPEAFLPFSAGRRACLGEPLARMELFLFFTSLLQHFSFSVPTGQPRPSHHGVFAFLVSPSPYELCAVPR
Histone deacetylase 5, sequence (Q9UQL6 whole entry): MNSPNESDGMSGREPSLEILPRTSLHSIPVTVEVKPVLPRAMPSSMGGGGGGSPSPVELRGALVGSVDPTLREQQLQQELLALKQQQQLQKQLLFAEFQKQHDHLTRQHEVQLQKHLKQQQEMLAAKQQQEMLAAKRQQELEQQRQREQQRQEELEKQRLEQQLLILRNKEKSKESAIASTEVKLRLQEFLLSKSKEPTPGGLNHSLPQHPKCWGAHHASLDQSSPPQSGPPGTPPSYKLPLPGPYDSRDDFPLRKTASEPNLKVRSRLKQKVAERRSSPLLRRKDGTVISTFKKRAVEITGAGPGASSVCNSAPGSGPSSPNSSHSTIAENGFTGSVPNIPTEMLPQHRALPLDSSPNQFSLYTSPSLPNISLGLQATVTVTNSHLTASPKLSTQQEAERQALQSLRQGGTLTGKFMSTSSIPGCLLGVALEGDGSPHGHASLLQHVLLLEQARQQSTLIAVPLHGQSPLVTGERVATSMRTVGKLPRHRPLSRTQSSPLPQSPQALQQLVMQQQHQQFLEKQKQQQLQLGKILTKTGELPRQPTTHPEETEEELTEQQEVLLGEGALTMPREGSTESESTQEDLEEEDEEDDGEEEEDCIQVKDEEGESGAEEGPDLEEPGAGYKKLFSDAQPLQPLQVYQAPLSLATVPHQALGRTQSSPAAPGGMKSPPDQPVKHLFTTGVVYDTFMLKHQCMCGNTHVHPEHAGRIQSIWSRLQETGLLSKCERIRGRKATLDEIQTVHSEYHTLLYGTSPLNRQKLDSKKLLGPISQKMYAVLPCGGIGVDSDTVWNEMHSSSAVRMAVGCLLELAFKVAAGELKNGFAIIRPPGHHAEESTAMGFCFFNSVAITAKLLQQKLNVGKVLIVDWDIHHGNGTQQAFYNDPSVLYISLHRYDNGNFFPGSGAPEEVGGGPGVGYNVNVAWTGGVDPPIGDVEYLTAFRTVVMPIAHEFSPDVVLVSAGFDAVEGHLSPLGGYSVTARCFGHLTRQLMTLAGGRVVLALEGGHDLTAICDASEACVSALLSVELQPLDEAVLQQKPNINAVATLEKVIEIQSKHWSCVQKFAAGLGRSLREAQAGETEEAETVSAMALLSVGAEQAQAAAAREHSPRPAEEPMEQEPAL
Protein deacetylase HDAC6, sequence (Q9UBN7 whole entry): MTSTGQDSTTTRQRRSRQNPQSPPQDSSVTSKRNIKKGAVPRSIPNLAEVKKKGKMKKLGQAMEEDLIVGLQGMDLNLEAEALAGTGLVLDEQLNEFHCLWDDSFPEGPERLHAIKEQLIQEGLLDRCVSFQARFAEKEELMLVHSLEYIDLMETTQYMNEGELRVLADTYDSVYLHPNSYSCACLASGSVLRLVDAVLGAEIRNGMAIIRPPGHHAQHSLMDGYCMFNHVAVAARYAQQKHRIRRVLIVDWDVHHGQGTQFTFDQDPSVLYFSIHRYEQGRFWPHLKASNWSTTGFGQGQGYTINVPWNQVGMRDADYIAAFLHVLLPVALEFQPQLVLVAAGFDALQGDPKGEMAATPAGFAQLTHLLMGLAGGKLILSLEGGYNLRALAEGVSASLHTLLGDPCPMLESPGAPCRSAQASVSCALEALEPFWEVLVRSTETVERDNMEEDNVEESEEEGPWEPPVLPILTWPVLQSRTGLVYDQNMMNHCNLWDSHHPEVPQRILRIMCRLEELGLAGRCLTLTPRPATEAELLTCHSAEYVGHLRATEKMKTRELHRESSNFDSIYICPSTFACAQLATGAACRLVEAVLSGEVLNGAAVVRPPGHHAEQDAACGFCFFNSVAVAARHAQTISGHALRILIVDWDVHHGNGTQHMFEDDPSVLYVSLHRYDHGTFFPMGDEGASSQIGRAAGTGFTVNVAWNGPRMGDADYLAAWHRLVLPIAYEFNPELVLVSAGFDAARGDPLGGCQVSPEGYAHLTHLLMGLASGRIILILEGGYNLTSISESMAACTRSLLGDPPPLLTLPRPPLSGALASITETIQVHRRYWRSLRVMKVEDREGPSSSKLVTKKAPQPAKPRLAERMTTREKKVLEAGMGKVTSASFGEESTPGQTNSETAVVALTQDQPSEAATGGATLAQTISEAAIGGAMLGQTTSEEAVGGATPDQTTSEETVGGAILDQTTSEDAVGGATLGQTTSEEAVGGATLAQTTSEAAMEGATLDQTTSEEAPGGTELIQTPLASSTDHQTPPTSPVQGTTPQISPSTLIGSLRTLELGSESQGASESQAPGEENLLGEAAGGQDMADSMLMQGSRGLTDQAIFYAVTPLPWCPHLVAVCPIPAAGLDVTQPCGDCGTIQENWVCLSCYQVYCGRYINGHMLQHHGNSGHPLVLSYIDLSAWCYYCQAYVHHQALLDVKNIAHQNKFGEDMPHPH
Histone deacetylase 1, sequence (Q13547 whole entry): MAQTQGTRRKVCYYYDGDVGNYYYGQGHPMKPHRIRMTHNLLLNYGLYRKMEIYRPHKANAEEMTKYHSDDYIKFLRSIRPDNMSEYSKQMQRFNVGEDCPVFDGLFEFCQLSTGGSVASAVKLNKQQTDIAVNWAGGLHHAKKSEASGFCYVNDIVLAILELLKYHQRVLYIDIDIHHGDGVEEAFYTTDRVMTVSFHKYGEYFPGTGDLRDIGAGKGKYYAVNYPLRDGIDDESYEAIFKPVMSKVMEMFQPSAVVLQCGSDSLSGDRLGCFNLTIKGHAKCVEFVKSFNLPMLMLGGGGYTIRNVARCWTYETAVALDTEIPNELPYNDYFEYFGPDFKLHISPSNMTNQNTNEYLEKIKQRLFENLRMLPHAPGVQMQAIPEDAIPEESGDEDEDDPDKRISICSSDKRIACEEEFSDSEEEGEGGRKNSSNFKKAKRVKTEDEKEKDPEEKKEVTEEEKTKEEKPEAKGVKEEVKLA
Histone deacetylase 2, sequence (Q92769 whole entry): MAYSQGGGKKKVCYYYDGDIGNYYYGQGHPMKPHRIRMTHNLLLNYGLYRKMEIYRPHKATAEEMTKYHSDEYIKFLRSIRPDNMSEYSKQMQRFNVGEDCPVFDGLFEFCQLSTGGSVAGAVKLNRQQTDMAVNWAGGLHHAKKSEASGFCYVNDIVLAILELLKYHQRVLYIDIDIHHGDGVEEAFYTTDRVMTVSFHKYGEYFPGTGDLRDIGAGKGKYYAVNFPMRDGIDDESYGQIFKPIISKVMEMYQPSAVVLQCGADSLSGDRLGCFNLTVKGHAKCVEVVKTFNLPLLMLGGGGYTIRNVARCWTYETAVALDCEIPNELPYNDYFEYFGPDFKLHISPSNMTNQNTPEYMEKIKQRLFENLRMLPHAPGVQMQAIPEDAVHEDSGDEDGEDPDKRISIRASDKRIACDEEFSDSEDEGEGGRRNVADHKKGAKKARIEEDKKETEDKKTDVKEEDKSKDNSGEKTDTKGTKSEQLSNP

| Structure (SMILES) | IC50 (Histone deacetylase) [µM] | Ratio [1] | AUC(0-t) [2] [ng·h/mL] | AUC(0-t) [3] [ng·h/mL] | remaining at 0.5 h [4] [%] | remaining at 0.5 h [5] [%] | IC50 (Cytochrome P450 2C19 [6]) [µM] | IC50 (Cytochrome P450 2D6 [7]) [µM] | IC50 (Cytochrome P450 3A4 [8]) [µM] | inhibition (INH) (Cytochrome P450 2C19 [9]) | inhibition (INH) (Cytochrome P450 2D6 [10]) | inhibition (INH) (Cytochrome P450 3A4 [11]) | clearance [12] [mL/min/kg] | AUC(0-t) [13] [ng·h/mL] | bioavailability [14] [%] | IC50 (Histone deacetylase 1) [µM] | IC50 (Histone deacetylase 2) [µM] | IC50 (Histone deacetylase 3) [µM] | IC50 (Histone deacetylase 5) [µM] | IC50 [15] [µM] | also measured |
| --- | --- | --- | --- | --- | --- | --- | --- | --- | --- | --- | --- | --- | --- | --- | --- | --- | --- | --- | --- | --- | --- |
| O=C(NO)c1cnc(N2C[C@@H]3[C@H](C2)[C@H]3NCc2ccc3cc(F)ccc3n2)nc1 [NANATINOSTAT] | 0.008 | 9 | 93 | 775 | 31 | 21 | > 50 | > 50 | 10 | Not Active | Not Active | Not Active | 70 | 950 | 40 | 0.003 | 0.004 | 0.007 | 0.2 | 2.1 | Ki (Histone deacetylase): 0.0048 µM; Activity (HCT-116 [16]): Active; GI50 (LoVo): 0.14 µM; GI50 (A2780): 0.21 µM; GI50 (DU-145): 0.048 µM; GI50 (PC-3): 0.16 µM; GI50 (HepG2): 0.23 µM; GI50 (MG-63): 0.75 µM; GI50 (MIA PaCa-2): 0.28 µM; GI50 (A549): 0.25 µM; GI50 (COR-L23): 0.56 µM; GI50 (MOLT-4): 0.031 µM; GI50 (HuT78): 0.031 µM; GI50 (U-937): 0.052 µM; Activity (HCT-116 [17]): 21%; Activity (HCT-116 [18]): 10%; Activity (HCT-116 [19]): 48%; Ratio (Spleen): 8.3 |
| O=C(NO)c1cnc(N2C[C@@H]3[C@H](C2)[C@H]3NCc2ccc(Cl)cc2)nc1 | 0.013 | 16 | 58 | 436 | 43 | 38 | 50 | 10 | > 50 | Not Active | Not Active | Not Active | 63 | 1480 | 56 | 0.006 | 0.014 | 0.01 | 0.5 | 3.3 | Activity (HCT-116 [16]): Active; GI50 (LoVo): 0.31 µM; GI50 (A2780): 0.41 µM; GI50 (DU-145): 0.092 µM; GI50 (PC-3): 0.26 µM; GI50 (HepG2): 0.47 µM; GI50 (MG-63): 1.6 µM; GI50 (MIA PaCa-2): 0.62 µM; GI50 (A549): 0.5 µM; GI50 (COR-L23): 1.1 µM; GI50 (MOLT-4): 0.071 µM; GI50 (HuT78): 0.06 µM; GI50 (U-937): 0.12 µM; Activity (HCT-116 [17]): 33%; Activity (HCT-116 [18]): 11%; Activity (HCT-116 [19]): 33%; Ratio (Spleen): 7.5 |
